# Screening results deposited in PubChem BioAssay by several laboratories.
# In the library only some 3.1% were active in any assay of this set; here they are far more common.
# CTSL1 counter: blocks F. hepatica cathepsin L1 in PFM18AAP counter-screen | inhibition, % at 5.96 µM | 300,000 tested, 0.49% active | recombinant F. hepatica cathepsin L1, Z-Leu-Arg-MCA fluorescence | AID 1906;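 active = inhibition above the mean of all tested compounds plus 3 SD, set per screening campaign, cut at about 17% in these data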
# PP1 counter: PP1-alpha (human) inhibition in PP5 counter-screen; AID 2235; purified PP1alpha, OMFP fluorescence; inhibition, % at 6.7 µM; 320,000 tested, 0.9% active;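 active = inhibition above the mean inhibition of all tested compounds plus 3 SD, computed separately for each screening campaign, cut at about 15% in these data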
# Myeloid diff MLP: myeloid differentiation induction; ER-HoxA9 myeloid progenitors, lysozyme-GFP differentiation, flow cytometry; 360,000 tested, 1% active; AID 624256; calls only at 10 µM;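 active = normalized GFP-positive differentiation at or above the plate's own cutoff, the solvent-only control mean plus 3 SD; inconclusive = no clear call, values can overlap the other calls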;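 also: cells exposed to compound for four days before flow analysis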
# NadD block: NadD (S. aureus) enzyme inhibition. purified NadD enzyme, colorimetric absorbance read-out. inhibition, % at 20 µM. 360,000 tested, 0.78% active. AID 602399; in the data active = inhibition above about 26%
# PP5 primary: inhibitors of human protein phosphatase 5 (PP5); P53041; purified PP5c, OMFP substrate fluorescence; inhibition, % at 6.7 µM; 320,000 tested, 0.18% active; AID 1987;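 active = inhibition above the campaign's mean inhibition across all tested compounds plus 3 SD, cut at about 9.5% in these data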
# Target sequence (P53041 whole entry, looked up): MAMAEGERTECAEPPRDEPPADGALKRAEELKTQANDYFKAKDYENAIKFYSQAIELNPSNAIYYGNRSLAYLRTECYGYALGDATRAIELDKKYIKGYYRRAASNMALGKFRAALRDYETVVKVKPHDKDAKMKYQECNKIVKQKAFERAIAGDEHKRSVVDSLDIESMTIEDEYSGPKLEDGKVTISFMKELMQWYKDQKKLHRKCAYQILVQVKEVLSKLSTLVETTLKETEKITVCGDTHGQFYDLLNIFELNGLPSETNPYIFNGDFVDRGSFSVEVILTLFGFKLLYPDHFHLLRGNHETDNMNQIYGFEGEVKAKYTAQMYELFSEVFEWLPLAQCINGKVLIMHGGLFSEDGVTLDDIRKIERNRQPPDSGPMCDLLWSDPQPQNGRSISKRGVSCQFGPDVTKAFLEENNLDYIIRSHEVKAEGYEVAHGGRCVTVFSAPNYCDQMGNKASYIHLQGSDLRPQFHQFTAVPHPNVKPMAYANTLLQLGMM
# core dimer inh: blocks dimerization of HCV core protein. TR-FRET GST/Flag-core106 dimerization, 1536-well. inhibition, % at 5 µM. AID 1899. 300,000 tested, 0.33% active;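 active = inhibition above the mean of all tested compounds plus 3 SD, set per screening campaign, cut at about 45% in these data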
#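 Assay system: GST-tagged and Flag-tagged HCV core protein residues 1-106 / Times: compound-protein-antibody incubation 4 h at 22.5 °C / Signal: time-resolved FRET, ex 340 nm, em 617 and 671 nm / Evaluation: % inhibition based on acceptor/donor emission ratio / Benchmarks: wells lacking GST-core106 and wells with excess unlabelled core106 / Repeats: singlicate, one well per compound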
# Hits are given with their value; n = inactive; u = inconclusive; x = not tested or not shown; + = active, no number.
SMILES,CTSL1 counter,PP1 counter,Myeloid diff MLP,NadD block,PP5 primary,core dimer inh
COc1cccc(-c2cnc(C(O)c3ccc(F)cc3C)[nH]2)c1 (centres undefined),x,x,n,n,x,x
CC(=O)Nc1ccc(S(=O)(=O)NCCSCc2cccc(Cl)c2)cc1,n,n,+,n,n,n
Cc1ccc(C(=O)NC(=S)N2CCN(c3ccc([N+](=O)[O-])cc3)CC2)cc1,n,n,n,n,n,n
Cc1cc(-c2nnc(SCC(=O)Nc3cccc(Cl)c3)n2N)n[nH]1,n,n,n,n,n,n
O=C(c1cccc(Br)c1)N1CCN(c2ccc(N3CCOCC3)nn2)CC1,18,n,n,n,n,n
COC1=C(Nc2ccc(O)cc2)C(=O)c2ccccc2C1=O,n,n,+,n,n,n
Cc1nn(-c2ccccc2)c2c1C(c1ccc(O)c(O)c1)N1C(=N2)C(Nc2ccccc2)=Nc2ccccc21 (centres undefined),38,n,n,n,n,n
C=CCOc1ccc(/C=C2\SC(=Nc3cccnc3)NC2=O)cc1,n,16,n,n,n,n
CCCCN(CC)CCNC(=O)c1cc2cc3ccc(Cl)cc3nc2o1,n,n,+,n,n,n
O=C(c1cccs1)N1C[C@@H](O)[C@H](n2cc(C3CC3)nn2)C[C@@H]1c1ccc(Cl)cc1,x,x,n,n,x,x
Cc1csc(NC(=O)c2cc(-c3ccncc3)nc3ccccc23)n1,n,n,n,n,n,n
CCOC(=O)c1c(C)[nH]c(C(=O)CSc2ccc(Cl)cc2)c1C,n,n,n,n,n,n
CN(C)C(=O)c1ccc(NC(=O)COC(=O)Cn2cc(C(F)(F)F)ccc2=O)cc1,x,n,n,n,n,x
N=c1c(S(=O)(=O)c2ccccc2)cc2c(=O)n3ccccc3nc2n1C1CCCC1,n,n,+,n,n,n
CS(=O)(=O)c1ccc(Cl)c(NC(=O)COc2ccc3c(c2)CCC3)c1,n,n,n,n,n,n
CCCCc1cc(=O)oc2cc(OCC(=O)NC3CCN(Cc4ccccc4)CC3)ccc12,n,n,+,n,n,n
COc1ccc(Cn2c(C3CCCCC3)nc3c(c(=O)c4ccccc4n3C)c2=O)cc1,n,n,x,x,n,n
CCN(CC(=O)Nc1ccccc1-c1ccccc1)Cc1nc2ccccc2c(=O)[nH]1,n,n,+,n,n,n
Cc1nc(-c2ccccn2)nc(SCC(=O)c2ccccc2)c1Cl,n,15.3,n,n,n,n
COc1ccc(Cc2nnc(Nc3ccccc3)s2)cc1Br,n,n,+,n,n,n
CCCc1nc(SCC(=O)Nc2ccccc2)c2c(=O)n(C)c(=O)n(C)c2n1,n,n,n,n,n,n
NC(=O)c1ccccc1NC(=O)COC(=O)C1(c2ccccc2)CC1,n,n,n,n,n,n
O=C1CN(CC(=O)Nc2cccc(Cl)c2Cl)c2ccccc2N1,n,n,+,n,n,n
Cc1ccc(C)c(OC(=O)c2cccnc2Cl)c1C,n,n,n,n,n,n
NNc1nc(C(F)(F)F)nc2ccccc12,n,n,n,n,n,n
SMILES,CTSL1 counter,PP1 counter,Myeloid diff MLP,NadD block,PP5 primary,core dimer inh
O=C(CCC(=O)n1ncc2ccccc21)N1CCCCC1,n,n,+,n,n,n
CCC1CCCN1Cn1cnc2c([nH]c3ccc(Cl)cc32)c1=O (centres undefined),19,n,n,n,n,n
CCOc1ccccc1NC(=O)C(c1ccccc1)N1CCN(CC(=O)N2CCCC2)CC1 (centres undefined),x,x,n,n,x,x
N#Cc1c(NCCCO)nc(-c2ccco2)c2c1CCCC2,18,n,n,n,n,n
CCN(CC(=O)NCc1ccc(Cl)cc1)C(=O)c1ccc(S(=O)(=O)NCc2ccco2)cc1,n,n,n,n,n,n
Cc1ccc(NC2=CC(=O)C(=O)c3ccccc32)cc1,n,n,n,n,n,n
COc1cc(C)ccc1OCc1cc(C(=O)N2CCN(C3CCCCC3)CC2)no1,n,n,u,n,n,n
CC(=O)C1=C(C)NC(SCC(=O)c2cc(Cl)ccc2Cl)=C(C#N)C1c1ccco1 (centres undefined),n,n,u,n,n,n
COc1ccc(C(=O)C(OC(=O)CNC(=O)c2ccco2)c2ccccc2)cc1 (centres undefined),33,n,n,n,n,n
NC(=S)N/N=C/c1cn(-c2ccccc2)nc1-c1cccnc1,25,n,n,n,n,n
COc1ccc2c(c1)c(CC(=O)Nc1cc(C)ccc1C)c(C)n2C(=O)c1ccc(Cl)cc1,n,n,+,n,n,n
O=C(NCC(=O)N(Cc1ccco1)C(C(=O)NC1CCCCC1)c1cccnc1)c1cccs1 (centres undefined),n,n,+,n,n,n
CN1CCCN(S(=O)(=O)c2ccccc2)c2nc3ccccc3nc21,x,x,+,n,x,x
